Assays:
[1] = native BNP; quoted in the discussion, no reference given; cited from earlier work
[2] = test system: plasma cGMP; type: in vivo, dog; conditions: oral 350 μg/kg; normal conscious dogs; n=6
Procedure, shortened: (§1)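 Adult male mongrel dogs (15-20 kg) with a femoral arterial port were fed 100 mEq/day sodium for 5 days, with water ad lib and sling acclimation. On the study day they were fasted and kept 30 min in a sling while conscious. Randomized single oral 350 μg/kg dose (conjugate n=5; unconjugated peptide n=6; vehicle n=6). MAP and blood were taken at baseline and 10–240 min. Plasma hBNP and cGMP were measured by radioimmunoassay. Mean ± SEM; repeated-measures ANOVA with Bonferroni.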

[3] = test system: normal conscious dogs; assay: Mean arterial pressure after acute oral administration in normal conscious dogs; type: in vivo, dog; conditions: oral 350 μg/kg, n=6, up to 240 min
Procedure, shortened: as §1

native hBNP: native human B-type natriuretic peptide, 32 amino acid mature form
Half life [1]: approximately 20 minutes
Plasma cGMP response (in words) [2]: not statistically different from baseline levels
MAP response throughout the study (in words) [3]: did not change

From PMC2767302 (Circulation, 2008)
